Blank lines part the entries; values can stand above or below the compound they belong to. Residues, ends and D or L forms follow the SMILES beside them.
Assays:
DPP IV = assay: Degradation rates of EMs by purified DPP IV with and without inhibitors; type: biochemical
Summary of the method: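 Commercial purified DPP IV at 0.002 mg protein/ml incubated with endomorphin and test compound (1 mM solutions in 50 mM Tris–HCl, pH 7.4) at 37°C for 0, 7.5, 15, 22.5 and 30 min. Stopped on ice with 1 M HCl, centrifuged, RP-HPLC on C18 (0.1% TFA/acetonitrile gradient). k from linear regression of ln(A/A0) versus time; % inhibition from k with and without inhibitor. Three experiments in duplicate; mean ± SEM.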

APM [1] = target: T1, APM (Sus scrofa, UniProt P15145); assay: Degradation rates of EMs by purified APM with and without inhibitors; type: biochemical
T1 sequence (P15145 2-963): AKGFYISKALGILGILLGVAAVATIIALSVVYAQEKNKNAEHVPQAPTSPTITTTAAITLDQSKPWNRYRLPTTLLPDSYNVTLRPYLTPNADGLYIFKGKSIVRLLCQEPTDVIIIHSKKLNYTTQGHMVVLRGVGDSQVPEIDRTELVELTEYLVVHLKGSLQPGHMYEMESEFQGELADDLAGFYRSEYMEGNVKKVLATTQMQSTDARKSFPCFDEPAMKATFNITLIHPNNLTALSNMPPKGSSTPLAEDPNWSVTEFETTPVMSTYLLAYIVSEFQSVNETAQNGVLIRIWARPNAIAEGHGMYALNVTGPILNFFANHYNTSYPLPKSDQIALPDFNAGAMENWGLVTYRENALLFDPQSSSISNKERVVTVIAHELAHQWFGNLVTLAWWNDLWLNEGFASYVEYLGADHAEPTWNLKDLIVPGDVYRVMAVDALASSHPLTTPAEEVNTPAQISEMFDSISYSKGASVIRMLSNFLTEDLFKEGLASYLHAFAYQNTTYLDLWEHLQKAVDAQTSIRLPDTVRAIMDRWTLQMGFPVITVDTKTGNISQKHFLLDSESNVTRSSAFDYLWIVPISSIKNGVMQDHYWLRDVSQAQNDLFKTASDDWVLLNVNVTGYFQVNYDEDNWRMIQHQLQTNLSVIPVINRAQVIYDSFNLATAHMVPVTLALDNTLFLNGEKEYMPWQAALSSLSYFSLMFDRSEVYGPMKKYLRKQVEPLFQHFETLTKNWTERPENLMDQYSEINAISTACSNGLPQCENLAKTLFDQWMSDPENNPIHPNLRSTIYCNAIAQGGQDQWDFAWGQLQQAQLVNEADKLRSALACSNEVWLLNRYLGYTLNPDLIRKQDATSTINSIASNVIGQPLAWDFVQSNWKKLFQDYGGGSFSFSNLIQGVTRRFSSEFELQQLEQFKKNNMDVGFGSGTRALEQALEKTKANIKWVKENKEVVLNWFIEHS

[2] = test system: rat spinal cord homogenate; conditions: ref Sugimoto-Watanabe et al., [1999]; cited from earlier work
[3] = Blood-brain barrier crossing; type: in vivo; conditions: preliminary results
APM [4] = target: T2, APM (Sus scrofa, UniProt P15145, species not given); assay: Degradation rates of EMs by purified APM with and without inhibitors; type: biochemical; conditions: purified APM (commercially available enzyme), pH 7.4
T2 sequence (P15145 2-963): T1 sequence (P15145 2-963)

[5] = substrate EM-1, 37°C, 0-30 min, Tris-HCl pH 7.4
[6] = substrate EM-2, 37°C, 0-30 min, Tris-HCl pH 7.4

Compound: Ile-Pro-Ile [Diprotin A]
100 × k, degradation rate of EM-1 by DPP IV in the presence of inhibitor (DPP IV; [5]): 0.13 ± 0.01 min⁻¹
100 × k, degradation rate of EM-2 by DPP IV in the presence of inhibitor (DPP IV; [6]): 0.18 ± 0.01 min⁻¹

100 × k, degradation rate of EM-1 by APM in the presence of inhibitor (APM [1]; [5]): 1.88 ± 0.09 min⁻¹
100 × k, degradation rate of EM-2 by APM in the presence of inhibitor (APM [1]; [6]): 1.50 ± 0.05 min⁻¹
Compound: CCCCC[C@H](CC(=O)NO)C(=O)N[C@H](C(=O)N1CCC[C@H]1CO)C(C)C [Actinonin, actinonin]
Effect on EM-1 degradation in rat spinal cord homogenate [2]: significantly blocked EM-1 degradation

Compound: C[C@H](NC(=O)[C@@H]1CCCN1C(=O)[C@@H](N)Cc1ccc(O)cc1)C(N)=O [EMDB-2, Tyr-Pro-Ala-NH2] (H-Tyr-Pro-Ala-NH2; N-terminus assumed)
Crossing of the blood-brain barrier [3]: do not cross the blood–brain barrier

Compound: NC(=O)[C@H](Cc1ccccc1)NC(=O)[C@H](Cc1c[nH]c2ccccc12)NC(=O)[C@@H]1CCCN1C(=O)[C@@H](N)Cc1ccc(O)cc1 [EM-1, Tyr-Pro-Trp-Phe-NH2]
100 × k, degradation rate of EM-1 by APM alone (APM [1]; without inhibitor, 37°C): 3.51 ± 0.09 min⁻¹
half-life (APM [4]): 19.7 ± 0.5 min
half-life (DPP IV; purified DPP IV (commercially available enzyme), pH 7.4): 16.7 ± 0.52 min
Resistance to DPP IV relative to EM-2 (DPP IV; without inhibitor): about 1.5 times
100 × k, degradation rate of EM-1 by DPP IV alone (DPP IV; without inhibitor, 37°C): 4.12 ± 0.2 min⁻¹
